Compounds with a hit are over-represented: about 1.3% of the library has one in this group of screens.
aDG glyco up: activators of alpha-DG glycosylation, primary screen, uHTS, Pro5-aDG cells, AlphaScreen; actives 0.22% (n = 360,000); activation, % at 10 µM; AID 624168, 2012; alpha-DG glycosylation AlphaScreen (IIH6); 0% Pro5, 100% B10-LARGE cell signal;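 active means activation of at least 8% versus controls, or a plate z-score of at least 8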;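 further: Pro5 are CHO cells carrying HIG-tagged alpha-DG that lacks glycosylation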
Xi reactivation: activators of inactive X chromosome reactivation, primary screen, imaging, XiGFP fibroblasts, GFP high-content imaging, set 2 | AID 743238, 2013 | actives 0.055% (n = 360,000) | activation, % at 7.58 µM | XiGFP mouse fibroblasts, % GFP-positive cells imaging, 3 d; cells co-treated with 5-aza-dC sensitizer; scaled so ellipticine positive control = 100%;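 active means mean normalized replicate activation at least 10% and every replicate at or above 10%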
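Assay system: SV40-immortalized XiGFP fibroblast cells, line 68-5-11; buffer or medium: DMEM plus 5-aza-dC sensitizer; compound: one concentration, pinned; timing: compounds 3 days, fix/stain 15 min at room temperature; benchmarks: positive control ellipticine, 6 µM final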
HNF4A DNA FP: change in binding of human HNF4A to DNA, primary screen, biochemical, fluorescence polarization, FITC-DNA; Hepatocyte nuclear factor 4-alpha (Homo sapiens), P41235; 1 h; activity change, % at 10 µM; actives 0.3% (n = 360,000); in the data active means activity change above about 30%, passing the limit was not always enough
TPT1 inhibitor: Candida albicans TPT1 enzyme inhibitors, primary screen, biochemical, fluorescence polarization | recombinant caTPT1, FP RNA substrate dephosphorylation | inhibition, % at 5 µM | actives 0.81% (n = 300,000) | AID 1962, 2009;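 active means inhibition above the mean of all tested compounds plus 3 SD, set per screening campaign, cut at about 24% in these data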
Rpn11 inh: Rpn11 (PSMD14) deubiquitinase inhibitors, primary screen, biochemical, fluorescence polarization, uHTS. 26S proteasome non-ATPase regulatory subunit 14 (Homo sapiens), O00487. human 26S proteasome, Ub4-pepOG fluorescence polarization; 20S core pre-blocked with epoxomicin. inhibition, % at 20 µM. actives 0.59% (n = 360,000);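 active means inhibition at 20 µM, scaled to each plate's controls, above about 33%, limit read from the data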
CSN deneddyl inh: inhibitors of CSN-mediated cullin deneddylation, primary screen, biochemical, fluorescence polarization, uHTS; COP9 signalosome complex subunit 5 (Homo sapiens), Q92905; Purified CSN, SCF-Nedd8-OG deneddylation; inhibition, % at 12.5 µM; actives 0.38% (n = 360,000);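 active means pattern-corrected inhibition above about 35%, with an unprinted fluorescence ratio check between 0.5 and 1.5, limit read from the data, passing the limit was not always enough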
Target sequence (Q92905 whole entry, looked up, one chain of several): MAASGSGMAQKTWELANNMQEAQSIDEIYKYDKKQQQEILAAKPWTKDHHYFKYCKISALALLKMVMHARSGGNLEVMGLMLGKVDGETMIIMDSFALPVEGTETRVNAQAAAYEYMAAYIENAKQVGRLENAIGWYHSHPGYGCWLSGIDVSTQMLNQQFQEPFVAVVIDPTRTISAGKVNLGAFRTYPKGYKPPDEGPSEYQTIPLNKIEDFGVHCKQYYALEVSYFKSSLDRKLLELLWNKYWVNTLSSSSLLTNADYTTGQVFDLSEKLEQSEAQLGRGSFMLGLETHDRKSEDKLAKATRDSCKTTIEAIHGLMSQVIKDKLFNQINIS
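test system = HEK293T-derived human Csn5 enzyme | amount = 0.24 nM Csn5 enzyme, final concentration | medium = Tris/NaCl/DTT buffer, pH 7.5 | schedule = 90 min reaction at room temperature | signal = FP | evaluation = inhibition of Csn5 cleavage, % | compound dosing = single dose of 12.5 µM compound with 0.25% DMSO | probe or stimulus = 10 nM SCFSkp2-Nedd8OG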
aDG glyco conf: alpha-DG glycosylation enhancers, retest, confirmation, single concentration, Pro5-aDG cells. actives 17% (n = 600). IIH6 AlphaLISA; scaled to LARGE-overexpressing B10 cells as 100%. shares compounds with aDG glyco up. activation, % at 10 µM (by protocol);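 active means activation of at least 7% in one or more replicates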;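 further: cells exposed to compound for two days before detection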
A number is an active result.

Screening COc1ccc(C(C(=O)Nc2ccc(F)cc2)N2CCN(CC(=O)N3CCCC3)CC2)cc1 (stereo unspecified) returned aDG glyco up 8.6, Xi reactivation inactive, HNF4A DNA FP inactive, CSN deneddyl inh inactive and aDG glyco conf inactive.
`COc1ccc(CN(C)C[C@@H]2Oc3ccc(NC(=O)NC4CCCCC4)cc3CC(=O)N([C@H](C)CO)C[C@@H]2C)cc1` gave Xi reactivation inactive.
Screening CCN(CCCNC(=O)C1CCN(S(=O)(=O)c2cccc3nonc23)CC1)Cc1ccccc1 returned aDG glyco up 8.3, HNF4A DNA FP inactive, TPT1 inhibitor inactive, Rpn11 inh inactive, CSN deneddyl inh inactive and aDG glyco conf inactive.
COc1ccc(-c2ccc3c(c2)S(=O)(=O)c2cccc(C(=O)NC4CCCCC4)c2C3=O)cc1OC was read as aDG glyco up 71, HNF4A DNA FP inactive, CSN deneddyl inh inactive and aDG glyco conf inactive.
Screening CCC(=O)Nc1ccc2c(c1)OC[C@H](C)N(Cc1ccccc1C(=O)O)C[C@H](C)[C@@H](OC)CN(C)C2=O returned Xi reactivation inactive.
Cn1c(SCC(=O)N2CCCc3ccccc32)nnc1-c1ccccc1 was read as aDG glyco up 3.7, HNF4A DNA FP inactive, TPT1 inhibitor inactive, Rpn11 inh inactive, CSN deneddyl inh inactive and aDG glyco conf inactive.
Screening CCn1c(C)nc2cc(S(=O)(=O)C(F)(F)C(F)C(F)(F)F)ccc21 (stereo unspecified) returned aDG glyco up 4.4, HNF4A DNA FP inactive, TPT1 inhibitor inactive, Rpn11 inh inactive, CSN deneddyl inh inactive and aDG glyco conf inactive.
For COc1cccc(C(=O)Cn2c(=N)n(C)c3ccccc32)c1 the results were aDG glyco up 7.5, HNF4A DNA FP inactive, TPT1 inhibitor inactive, Rpn11 inh inactive, CSN deneddyl inh inactive and aDG glyco conf 5.1.
For CCN1CCc2c(sc(NC(=O)c3ccc(S(=O)(=O)N4CC(C)OC(C)C4)cc3)c2C(N)=O)C1 (stereo unspecified) the results were aDG glyco up 17, Xi reactivation inactive, HNF4A DNA FP inactive, TPT1 inhibitor inactive, Rpn11 inh inactive, CSN deneddyl inh inactive and aDG glyco conf inactive.
For O=C(COc1ccccc1Br)NCCC1=CCCCC1 the results were aDG glyco up 3.6, Xi reactivation inactive, HNF4A DNA FP inactive, Rpn11 inh inactive, CSN deneddyl inh inactive and aDG glyco conf inactive.
`COc1cc(S(=O)(=O)Nc2ccccc2)ccc1N=Cc1c(C)[nH]n(-c2ccc(C)cc2)c1=O` gave TPT1 inhibitor inactive.
For CC(C)NC(=O)N(C)C[C@H]1Oc2ccc(NS(=O)(=O)c3cn(C)cn3)cc2C(=O)N([C@H](C)CO)C[C@@H]1C the results were aDG glyco up 9.3, Xi reactivation inactive, HNF4A DNA FP inactive, Rpn11 inh inactive, CSN deneddyl inh inactive and aDG glyco conf inactive.
`C[C@@H]1CN([C@H](C)CO)C(=O)c2cc(NS(=O)(=O)c3cccs3)ccc2O[C@@H]1CN(C)CC1CC1` gave Xi reactivation inactive.
CC(C)NC(=O)Nc1ccc2c(c1)C(=O)N(C)C[C@@H](C)[C@@H](CN(C)C(=O)NC(C)C)O2 was read as Xi reactivation inactive.
`COC(=O)c1cccc(NC(=O)CN2C(=O)c3ccccc3C2=O)c1` gave aDG glyco up 1.3, Xi reactivation inactive, HNF4A DNA FP inactive, TPT1 inhibitor inactive, Rpn11 inh inactive, CSN deneddyl inh inactive and aDG glyco conf inactive.
